The target of experiment [1] is T1, 5-hydroxytryptamine receptor 1A (Rattus norvegicus, UniProt P19327).
T1 sequence (P19327 whole entry): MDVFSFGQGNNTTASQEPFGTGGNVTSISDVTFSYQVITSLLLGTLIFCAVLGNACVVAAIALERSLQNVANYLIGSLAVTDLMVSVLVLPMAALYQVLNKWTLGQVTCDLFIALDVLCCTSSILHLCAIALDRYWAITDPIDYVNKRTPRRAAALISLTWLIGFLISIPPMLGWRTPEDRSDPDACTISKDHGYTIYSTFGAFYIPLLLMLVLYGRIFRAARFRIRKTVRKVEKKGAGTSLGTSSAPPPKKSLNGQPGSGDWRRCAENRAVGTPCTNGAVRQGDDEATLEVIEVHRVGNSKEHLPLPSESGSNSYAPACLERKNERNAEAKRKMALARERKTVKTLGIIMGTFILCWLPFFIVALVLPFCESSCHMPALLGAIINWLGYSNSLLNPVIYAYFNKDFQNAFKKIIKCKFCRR
Put plainly: Binding affinity was measured against 5-hydroxytryptamine 1A receptor by displacement of [3H]8-OH-DPAT by lysergic acid amides. An outline of the steps:
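Rat hippocampal membranes from pooled male Sprague-Dawley rats, preincubated at 37 °C, in 50 mM Tris HCl (pH 7.4) with 0.5 mM Na2EDTA, 0.1% ascorbate and 10 μM pargyline. Competition against 0.75 nM [3H]-8-OH-DPAT for 10 min at 37 °C, then GF/C filtration and scintillation counting. Triplicates. Three to four experiments combined, analysed with EBDA/LIGAND.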

For experiment [2], the target named is 5-hydroxytryptamine receptor 2A (Rattus norvegicus, UniProt P14842). Put plainly: Binding affinity was measured against 5-hydroxytryptamine 2A receptor by displacement of [3H]- ketanserin by lysergic acid amides. An outline of the steps: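 Rat frontal cortex membranes from pooled male Sprague-Dawley rats, preincubated at 37 °C, in 50 mM Tris HCl (pH 7.4) with 0.5 mM Na2EDTA, 0.1% ascorbate, 10 μM pargyline and 5.7 mM CaCl2. Triplicates. Three to four experiments combined.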
Chain of 5-hydroxytryptamine receptor 2A (P14842 whole entry): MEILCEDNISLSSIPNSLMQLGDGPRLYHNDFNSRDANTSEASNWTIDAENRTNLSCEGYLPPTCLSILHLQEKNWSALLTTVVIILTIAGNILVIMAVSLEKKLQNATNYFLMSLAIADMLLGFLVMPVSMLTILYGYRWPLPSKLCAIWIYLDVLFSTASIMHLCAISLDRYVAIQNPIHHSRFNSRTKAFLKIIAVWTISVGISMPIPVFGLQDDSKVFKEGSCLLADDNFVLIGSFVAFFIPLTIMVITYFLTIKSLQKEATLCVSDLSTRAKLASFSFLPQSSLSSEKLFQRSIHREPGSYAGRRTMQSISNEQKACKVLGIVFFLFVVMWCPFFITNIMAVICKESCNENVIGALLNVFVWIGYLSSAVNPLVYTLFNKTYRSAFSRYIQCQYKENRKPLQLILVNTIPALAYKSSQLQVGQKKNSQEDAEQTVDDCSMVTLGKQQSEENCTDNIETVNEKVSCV

Experiment [3] concerns Rattus norvegicus. The experiment is described as follows: Compound was tested for its effect on animals. Value reported as number of rats disrupted in trained rats at a dose of 55 (nmol/kg). The class given is functional. The method, boiled down:
(§1)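 Two-lever drug discrimination in food-restricted rats (~80% free-feeding weight) trained on FR 50 to tell saline from LSD tartrate (186 nmol/kg, 0.08 mg/kg ip, 30 min pre-session). Test drugs were given ip in saline, 1 mL/kg. Test sessions ran under extinction, ending at 50 presses on either lever. Testing required 85% training accuracy. Counts of rats tested and disrupted were recorded, plus the percentage selecting the drug lever.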

Experiment [4] has as its system Rattus norvegicus. The experiment is described as follows: Compound was tested for its effect on animals. Value reported as number of rats disrupted in trained rats at a dose of 220 (nmol/kg). In kind it is functional. An outline of the steps: as §1
Experiment [5] has as its system Rattus norvegicus. The experiment is described as follows: Effective dose in trained rats was determined at a dose of 55 (nmol/kg) Value in parentheses are with 95% confidence intervals. In kind it is functional.
The test system of experiment [6] is Rattus norvegicus. Put plainly: Compound was tested for its effect on animals. Value reported as number of rats disrupted in trained rats at a dose of 110 (nmol/kg). The class given is functional. An outline of the steps:
as §1

The test system of experiment [7] is Rattus norvegicus. Put plainly: Percentage of animals selecting drug lever in trained rats at a dose 55 (nmol/kg). In kind it is functional. An outline of the steps: (§2)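 Drug-naive rats held at about 80% of free-feeding weight were trained on a two-lever FR50 food schedule to tell ip LSD tartrate (186 nmol/kg, 0.08 mg/kg) from saline, given 30 min before sessions. Test drugs were given ip in saline (1 mL/kg). Tests ran under extinction and ended at 50 presses on either lever. Rats had to hold 85% correct on training days. Read-out was % selecting the drug lever per dose.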

Experiment [8] has as its system Rattus norvegicus. The experiment is described as follows: Potency in trained rats was determined with relative to reference compound […] at a dose of 55 (nmol/kg). The class given is functional.
The subject of experiment [9] is Rattus norvegicus. The experiment is described as follows: Percentage of animals selecting drug lever in 1-Trained rats at a dose 110 (nmol/kg). The class given is functional. An outline of the steps: as §1
In experiment [10] the test system is Rattus norvegicus. The experiment is described as follows: Percentage of animals selecting drug lever in 1-Trained rats at a dose 220 (nmol/kg). In kind it is functional. The method, boiled down: as §1
Experiment [11] deals with Rattus norvegicus. The experiment is described as follows: Compound was tested for its effect on animals. Value reported as number of rats disrupted in trained rats at a dose of 639 (nmol/kg). In kind it is functional. The method, boiled down: as §1
In experiment [12] the test system is Rattus norvegicus. The experiment is described as follows: Compound was tested for its effect on animals. Value reported as number of rats disrupted in trained rats at a dose of 426 (nmol/kg). The class given is functional. An outline of the steps: as §1
The subject of experiment [13] is Rattus norvegicus. Put plainly: Compound was tested for its effect on animals. Value reported as number of rats disrupted in trained rats at a dose of 213 (nmol/kg). In kind it is functional. The method, boiled down:
as §1

For experiment [14], the system named is Rattus norvegicus. The experiment is described as follows: Effective dose in trained rats was determined at a dose of 213 (nmol/kg). The class given is functional, organism-based.
The test system of experiment [15] is Rattus norvegicus. The experiment is described as follows: Percentage of animals selecting drug lever in trained rats at a dose 426 (nmol/kg). The class given is functional. The method, boiled down:
as §1

Experiment [16] relates to Rattus norvegicus. The experiment is described as follows: Percentage of animals selecting drug lever in trained rats at a dose 639 (nmol/kg). The class given is functional. An outline of the steps:
as §2

The test system of experiment [17] is Rattus norvegicus. Put plainly: Percentage of animals selecting drug lever in trained rats at a dose 213 (nmol/kg). The class given is functional. An outline of the steps:
as §1

Experiment [18] concerns Rattus norvegicus. The experiment is described as follows: Compound was tested for its effect on animals. Value reported as number of rats disrupted in trained rats at a dose of 186 (nmol/kg). In kind it is functional. An outline of the steps:
as §1

Experiment [19] deals with Rattus norvegicus. Put plainly: Potency in trained rats was determined with relative to reference compound […] at a dose of 186 (nmol/kg). In kind it is functional.
Experiment [20] relates to Rattus norvegicus. The experiment is described as follows: Percentage of animals selecting drug lever in trained rats at a dose 186 (nmol/kg). The class given is functional. The method, boiled down: as §1
Experiment [21] relates to Rattus norvegicus. The experiment is described as follows: Effective dose in trained rats was determined at a dose of 186 (nmol/kg). In kind it is functional.

The source of these data is ChEMBL document CHEMBL1128272, “Stereoselective LSD-like activity in a series of d-lysergic acid amides of (R)- and (S)-2-aminoalkanes” (J Med Chem, 1995).

Calls of active or inactive are those of the source. No cut-off for these calls is given here.

`CCC[C@@H](C)NC(=O)[C@@H]1C=C2c3cccc4[nH]cc(c34)C[C@H]2N(C)C1`: the figures for the Ki in experiment [1] and in experiment [2] were 0.6 nM and 4.5 nM, respectively. Further, the values for the D in experiment [3], in experiment [4] and in experiment [6] were 0%, 30% and 0%, respectively. Further, the ED50 in experiment [5] came out at 0.102 µmol/kg. Besides, the SDL in experiment [7] amounted to 14%; in experiment [9], 44%; in [10] it was 100%. This compound came in with a Potency in experiment [8] of 0.47.
As for `CCCCCC(C)NC(=O)[C@@H]1C=C2c3cccc4[nH]cc(c34)C[C@H]2N(C)C1` (stereo not given in full), the results for the Ki in experiment [1] and in experiment [2] were 14 nM and 357 nM, respectively.
As for `CCCCC(C)NC(=O)[C@@H]1C=C2c3cccc4[nH]cc(c34)C[C@H]2N(C)C1` (stereo not given in full), the Ki in [1] amounted to 4.9 nM; in experiment [2], 55 nM. The D turned out to be 12.5% in experiment [11], 30% in experiment [12] and 30% in [13]. For the same compound, the ED50 entry in experiment [14] was “inactive”. The SDL in experiment [15] amounted to 0%; in experiment [16], 0%; in experiment [17], 29%.
`CCN(CC)C(=O)[C@@H]1C=C2c3cccc4[nH]cc(c34)C[C@H]2N(C)C1` [LYSERGIDE] returned a D in [18] of 0%. Further, in experiment [19], the Potency is 1. This compound showed an SDL in experiment [20] of 100%. The ED50 in experiment [21] came out at 0.048 µmol/kg.
